# Test results taken from article PMC4364164 (International Journal of Nanomedicine, 2015).
# Assays:
# cells = conditions: NBD alone; cited from earlier work
# SH-SY5Y cells [1] = test: MTT assay for cell viability, SH-SY5Y; format: cell-based, human; conditions: for cell death induced: positive control, data not shown
# Procedure, shortened: (§1)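 Seeded in 96-well plates: SH-SY5Y at 8,000/well, U-87 MG at 5,000/well. Exposed 20 h to test compound 0.5–15 μM or equal-volume PBS vehicle; H2O2 400 or 800 μM as positive control. MTT 0.5 mg/mL for 3 h at 37°C. Formazan dissolved in isopropanol with 0.1 M HCl; optical density at 590 nm. Mean ± SE of five separate incubations.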
# U-87 MG cells [2] = test: MTT assay for cell viability, U-87 MG; format: cell-based, human; conditions: for cell death induced: positive control, data not shown
# Procedure, shortened: as §1
# SH-SY5Y cells [3] = test: Maximal oxidative capacity; format: cell-based, human; conditions: 0–15 μM, 20 hours, Clark-type oxygen electrode 37°C, five separate incubations (Figure 1C)
# U-87 MG cells [4] = test: Maximal oxidative capacity; format: cell-based, human; conditions: regardless of the concentration used, 20 hours, five separate incubations (Figure 1D)
# SH-SY5Y cells [5] = test: Cellular uptake by fluorescence microscopy, SH-SY5Y; format: cell-based, human; conditions: 1 or 5 μM (Figure 2: 5 μM), 2 hours, NBD fluorescence, fixed cells
# Procedure, shortened: (§2)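 NBD-labelled peptide (N-terminal) in PBS. Cells grown in DMEM with 10% FBS, 2 mM L-glutamine, penicillin and streptomycin at 37°C in 5% CO2. Seeded at 60,000/well on four-well chamber slides, then exposed to 1 or 5 μM for 2 h. Fixed in ice-cold methanol for 10 min and mounted in glycerol/PBS 1:1. Imaged on NBD (λem 515 nm) and DAPI (λex 350/λem 461 nm) channels.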
# U-87 MG cells [6] = test: Cellular uptake by fluorescence microscopy, U-87 MG; format: cell-based, human; conditions: 1 or 5 μM (Figure 2: 5 μM), 2 hours, NBD fluorescence, fixed cells
# Procedure, shortened: as §2
# U-87 MG cells [7] = test: Spectrofluorimetric analysis of internalized peptide, U-87 MG; format: cell-based, human; conditions: concentration not given
# liver = test: Fluorescence histological analysis ex vivo, liver; format: in vivo; conditions: rat, single intravenous administration of gH625-NBD 40 μg/100 g body weight, 3.5 hours
# Procedure, shortened: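 Male Wistar rats (250–300 g; n=3 per group) got one iv dose of NBD-labelled test peptide, 40 μg/100 g, or PBS vehicle. After 3.5 h: ip Zoletil anaesthesia, then decapitation. Liver dissected. Half was fixed in Bouin's fluid 24 h and paraffin-embedded. 7 μm sections treated with 0.1% Sudan Black B in 70% ethanol 20 min against autofluorescence, then hemallum-stained and imaged for green fluorescence.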
# brain = test: Fluorescence histological analysis ex vivo, brain; format: in vivo; conditions: rat, single intravenous administration of gH625-NBD 40 μg/100 g body weight, 3.5 hours
# Procedure, shortened: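 Male Wistar rats (250–300 g; n=3 per group) got one iv dose of NBD-labelled test peptide, 40 μg/100 g, or PBS vehicle. After 3.5 h: ip Zoletil anaesthesia, then decapitation. Sagittal 10 μm sections: Bouin's fixation 24 h, paraffin, 0.1% Sudan Black B in 70% ethanol 20 min, hemallum. Co-stained for SMI-71 endothelial marker, GFAP or tubulin III (citrate pH 6.0 unmasking), colocalization by nMDP. Outside/inside-vessel fluorescence ratio from ≥10 slices.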
# blood–brain barrier = test: Immunofluorescence analysis of brain sections; format: in vivo; conditions: rat, intravenous 40 μg/100 g, 3.5 hours
# Procedure, shortened: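 Same rats dosed iv at 40 μg/100 g, sampled at 3.5 h. Brains Bouin-fixed and paraffin-embedded; sections dewaxed, citrate (pH 6.0) microwave unmasking at 96°C. Stained with anti-BBB SMI-71, anti-GFAP or anti-tubulin III and 594-nm secondaries; imaged at 488/515 and 594/618 nm. Deconvolved, nMDP colocalisation. Outside/inside-vessel fluorescence per ROI area over ten sections, n=3 per group; two-tailed unpaired t-test.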
# brain homogenates [8] = test: Mitochondrial respiration rate in brain homogenate after in vivo administration; conditions: rat brain homogenate; intravenous 40 μg/100 g, 3.5 hours; three rats
# Procedure, shortened: (§3)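 Same iv dosing (40 μg/100 g, PBS vehicle, three rats, sampled at 3.5 h). Homogenate (300 μg protein) in 1 mL buffer: 80 mM KCl, 50 mM HEPES, 1 mM EGTA, 5 mM KH2PO4, 2 mM MgCl2, 1% BSA, pH 7.4. Added 4 μM rotenone and 5 mM succinate; basal without ADP, stimulated with 200 μM ADP; respiratory control ratio derived. Clark electrode at 37°C; 1 mM KCN added. Triplicate runs.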
# liver homogenates [9] = test: Mitochondrial respiration rate in liver homogenate after in vivo administration; conditions: rat liver homogenate; intravenous 40 μg/100 g, 3.5 hours; three rats
# Procedure, shortened: as §3
# brain homogenates [10] = test: Cytochrome oxidase activity; format: in vivo; conditions: rat brain homogenate; intravenous 40 μg/100 g, 3.5 hours; three rats
# Procedure, shortened: (§4)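 Male Wistar rats (250–300 g), three per group, given a single iv dose of NBD-peptide 40 μg/100 g or PBS vehicle. Zoletil anaesthesia, decapitation at 3.5 h. Tissue homogenised 1:5 w/v in mannitol/sucrose/Tris/EDTA/EGTA/1% BSA medium, pH 7.4. Diluted 1:2 with Lubrol, 30 min on ice. Cytochrome oxidase assayed polarographically (Clark electrode, 37°C), with 1 mM KCN control. Mean ± SE of three rats; triplicate runs.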
# liver homogenates [11] = test: Cytochrome oxidase activity; format: in vivo; conditions: rat liver homogenate; intravenous 40 μg/100 g, 3.5 hours; three rats
# Procedure, shortened: as §4
compound,measurement,setting,value
"7-nitrobenz-2-oxa-1,3-diazole-4-yl [NBD]",penetration into the cells,cells,almost unable to penetrate
OO [H2O2],cell death induced,SH-SY5Y cells [1]; 400 μM,30%
same,cell death induced,SH-SY5Y cells [1]; 800 μM,45%
same,cell death induced,U-87 MG cells [2]; 400 μM,22%
same,cell death induced,U-87 MG cells [2]; 800 μM,52%
H-HGLASTLTRWAHYNALIRAFGGG-NH2 [gH625],effect on cell viability (MTT),"SH-SY5Y cells [1]; 0.5–15 μM, 20 hours, mean ± standard error of five separate incubations (Figure 1A)",no significant effect
same,effect on cell viability (MTT),"U-87 MG cells [2]; 0.5–15 μM, 20 hours, mean ± standard error of five separate incubations (Figure 1B)",no significant effect
same,effect on maximal oxidative capacity (cytochrome oxidase activity),SH-SY5Y cells [3],did not significantly affect
same,effect on maximal oxidative capacity (cytochrome oxidase activity),U-87 MG cells [4],ineffective
same,cellular uptake by fluorescence microscopy,SH-SY5Y cells [5],significant uptake
same,cellular uptake by fluorescence microscopy,U-87 MG cells [6],significant uptake
same,administered peptide taken up,U-87 MG cells [7],more than 90%
same,distribution in liver (fluorescence histology),liver,partly taken up by Kupffer cells
same,distribution in brain (fluorescence histology),brain,reaches the BBB and accumulates in the extensions of nerve cells
same,"colocalization with astrocytes surrounding the BBB (anti-GFAP, nMDP)",blood–brain barrier,little or no colocalization
same,"colocalization with the endothelial BBB (anti-BBB SMI-71, nMDP)",blood–brain barrier,More colocalization
same,effect on respiratory control ratio,brain homogenates [8],no changes
same,effect on mitochondrial respiration rate,liver homogenates [9],does not influence
same,effect on maximal oxidative capacity (cytochrome oxidase activity),brain homogenates [10],not affected
same,effect on maximal oxidative capacity (cytochrome oxidase activity),liver homogenates [11],not affected
